Data reported in ChEMBL document CHEMBL4673243, “Discovery of 9-Cyclopropylethynyl-2-((S)-1-[1,4]dioxan-2-ylmethoxy)-6,7-dihydropyrimido[6,1-a]isoquinolin-4-one (GLPG1205), a Unique GPR84 Negative Allosteric Modulator Undergoing Evaluation in a Phase II Clinical Trial” (J Med Chem, 2020).
Converted amounts (≈) assume the structure as drawn.

Legend:
[1] = molecular target: CYP2C19 (Homo sapiens, UniProt P33261); assay: Inhibition of CYP2C19 in human liver microsomes at 10 uM using probe substrate and in presence of co-factor measured after 20 mins by LC-MS/MS analysis relative to control; format: ADME
[2] = molecular target: 3',5'-cyclic-AMP phosphodiesterase 4A (Homo sapiens, UniProt P27815); assay: Inhibition of recombinant human PDE4A overexpressed in HEK293 cells assessed as reduction in cAMP hydrolysis by HTRF based immunoassay; format: cell-based; settings: read-out: IC50
In short: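 Human PDE4A from lysate of HEK293 cells overexpressing the enzyme hydrolyses cAMP; remaining cAMP measured by HTRF competitive immunoassay (d2-labelled cAMP vs cryptate anti-cAMP antibody), signal inversely proportional to cAMP; IC50 determined.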

[3] = molecular target: T1, CYP3A4 (Homo sapiens, UniProt P08684); assay: Inhibition of CYP3A4 in human liver microsomes at 10 uM using midazolam as probe substrate and in presence of co-factor measured after 20 mins by LC-MS/MS analysis relative to control; format: ADME
[4] = molecular target: T2, CYP1A2 (Homo sapiens, UniProt P05177); assay: Inhibition of CYP1A2 in human liver microsomes at 10 uM using probe substrate and in presence of co-factor measured after 20 mins by LC-MS/MS analysis relative to control; format: ADME
T2 sequence (P05177 whole entry): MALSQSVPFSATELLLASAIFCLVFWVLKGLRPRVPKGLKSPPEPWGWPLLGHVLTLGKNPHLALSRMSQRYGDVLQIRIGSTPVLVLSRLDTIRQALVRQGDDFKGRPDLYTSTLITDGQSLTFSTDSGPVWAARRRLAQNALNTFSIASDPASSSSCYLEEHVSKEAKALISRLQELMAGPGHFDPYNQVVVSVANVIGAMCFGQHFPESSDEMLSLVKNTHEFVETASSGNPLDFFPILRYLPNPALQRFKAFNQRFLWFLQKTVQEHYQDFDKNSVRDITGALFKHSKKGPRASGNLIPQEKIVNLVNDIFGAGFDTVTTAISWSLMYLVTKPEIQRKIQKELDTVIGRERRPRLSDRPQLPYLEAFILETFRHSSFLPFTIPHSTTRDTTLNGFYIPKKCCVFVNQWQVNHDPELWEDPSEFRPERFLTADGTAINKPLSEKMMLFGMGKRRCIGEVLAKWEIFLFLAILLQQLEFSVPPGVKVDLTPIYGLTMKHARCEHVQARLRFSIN

[5] = molecular target: CYP2D6 (Homo sapiens, UniProt P10635); assay: Inhibition of CYP2D6 in human liver microsomes at 10 uM using probe substrate and in presence of co-factor measured after 20 mins by LC-MS/MS analysis relative to control; format: ADME
[6] = molecular target: CYP2C9 (Homo sapiens, UniProt P11712); assay: Inhibition of CYP2C9 in human liver microsomes at 10 uM using probe substrate and in presence of co-factor measured after 20 mins by LC-MS/MS analysis relative to control; format: ADME
[7] = molecular target: T1, CYP3A4; assay: Inhibition of CYP3A4 in human liver microsomes at 10 uM using testosterone as probe substrate and in presence of co-factor measured after 20 mins by LC-MS/MS analysis relative to control; format: ADME
[8] = in vitro; settings: mouse, cryopreserved hepatocytes
[9] = Plasma protein binding in human at 5 uM measured after 4 hrs by LC-MS/MS analysis
[10] = Plasma protein binding in mouse at 5 uM measured after 4 hrs by LC-MS/MS analysis
[11] = in vitro; settings: human, cryopreserved hepatocytes
[12] = Plasma protein binding in rat at 5 uM measured after 4 hrs by LC-MS/MS analysis
[13] = in vitro; settings: mouse, liver microsomes
[14] = in vitro; settings: human, liver microsomes
[15] = in vitro; settings: rat, liver microsomes
[16] = Plasma protein binding in dog at 5 uM measured after 4 hrs by LC-MS/MS analysis
[17] = in vitro; settings: human, cryopreserved hepatocytes; remark: listed apart in the source
[18] = molecular target: Cytochrome P450 2C9 (Homo sapiens) (UniProt P11712)
[19] = molecular target: Cytochrome P450 2D6 (Homo sapiens) (UniProt P10635)
[20] = system: Neutrophil; assay: Inhibition of dog neutrophil cell migration; settings: Canis lupus familiaris
[21] = in vitro; settings: dog, cryopreserved hepatocytes
[22] = in vitro; settings: dog, cryopreserved hepatocytes; remark: listed apart in the source
[23] = Apparent permeability from apical to basolateral in human Caco2 cells at 10 uM measured after 60 mins by lucifer yellow dye based LC-MS/MS analysis; settings: Caco-2
[24] = in vitro; settings: dog, liver microsomes
[25] = molecular target: T3, Cytochrome P450 3A4 (Homo sapiens, UniProt P08684); assay: Inhibition of CYP3A4 in human liver microsomes using midazolam as substrate and in presence of co-factor preincubated for 20 mins followed by substrate addition by LC-MS/MS analysis
[26] = Thermodynamic solubility of compound at pH 7.4; settings: buffer
[27] = molecular target: T3, Cytochrome P450 3A4; assay: Inhibition of human CYP3A4 in human liver microsomes using testosterone as substrate and in presence of co-factor preincubated for 20 mins followed by substrate addition by LC-MS/MS analysis
[28] = Thermodynamic solubility of compound at pH 3; settings: buffer
[29] = in vitro; settings: rat, cryopreserved hepatocytes
[30] = molecular target: T4, Cytochrome P450 1A2 (Homo sapiens, UniProt P05177); assay: Inhibition of CYP1A2 in human liver microsomes using probe substrate and in presence of co-factor preincubated for 20 mins followed by substrate addition by LC-MS/MS analysis
T4 sequence (P05177 whole entry): T2 sequence (P05177 whole entry)

[31] = in vitro; settings: rat, cryopreserved hepatocytes; remark: listed apart in the source
[32] = molecular target: Cytochrome P450 2C19 (Homo sapiens, UniProt P33261); assay: Inhibition of CYP2C19 in human liver microsomes using probe substrate and in presence of co-factor preincubated for 20 mins followed by substrate addition by LC-MS/MS analysis
[33] = physchem; settings: aqueous solution with 2% DMSO, pH 7.4
[34] = physchem; settings: aqueous solution with 2% DMSO, pH 3
[35] = in vitro; settings: mouse, cryopreserved hepatocytes; remark: listed apart in the source
[36] = Inhibition of embelin-induced migration of rat neutrophils preincubated for 30 mins followed by embelin addition and measured after 1 hr by celltiter-glo assay; settings: Neutrophil
[37] = Inhibition of embelin-induced migration of human neutrophils preincubated for 30 mins followed by embelin addition and measured after 1 hr by ATPlite luminescence assay; settings: Neutrophil
[38] = in vivo; settings: male, Sprague-Dawley, rat, po, 5 mg/kg
[39] = in vitro; settings: rhesus monkey, liver microsomes

T3 sequence (P08684 whole entry): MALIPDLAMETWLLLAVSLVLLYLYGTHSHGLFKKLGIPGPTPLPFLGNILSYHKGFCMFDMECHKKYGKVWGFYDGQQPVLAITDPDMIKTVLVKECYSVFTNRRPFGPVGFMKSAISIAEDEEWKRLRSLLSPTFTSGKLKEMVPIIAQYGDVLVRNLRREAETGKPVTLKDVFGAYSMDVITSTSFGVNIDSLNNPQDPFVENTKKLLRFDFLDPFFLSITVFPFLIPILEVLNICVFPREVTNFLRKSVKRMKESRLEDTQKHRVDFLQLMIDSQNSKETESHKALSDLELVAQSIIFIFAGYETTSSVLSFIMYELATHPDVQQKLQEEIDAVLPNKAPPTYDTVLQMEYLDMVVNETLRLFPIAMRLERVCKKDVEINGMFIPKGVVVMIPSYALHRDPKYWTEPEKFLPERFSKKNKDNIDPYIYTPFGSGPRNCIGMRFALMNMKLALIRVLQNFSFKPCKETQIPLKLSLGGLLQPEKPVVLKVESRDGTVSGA
T1 sequence (P08684 whole entry): as above
Chain of CYP2C19 (P33261 whole entry): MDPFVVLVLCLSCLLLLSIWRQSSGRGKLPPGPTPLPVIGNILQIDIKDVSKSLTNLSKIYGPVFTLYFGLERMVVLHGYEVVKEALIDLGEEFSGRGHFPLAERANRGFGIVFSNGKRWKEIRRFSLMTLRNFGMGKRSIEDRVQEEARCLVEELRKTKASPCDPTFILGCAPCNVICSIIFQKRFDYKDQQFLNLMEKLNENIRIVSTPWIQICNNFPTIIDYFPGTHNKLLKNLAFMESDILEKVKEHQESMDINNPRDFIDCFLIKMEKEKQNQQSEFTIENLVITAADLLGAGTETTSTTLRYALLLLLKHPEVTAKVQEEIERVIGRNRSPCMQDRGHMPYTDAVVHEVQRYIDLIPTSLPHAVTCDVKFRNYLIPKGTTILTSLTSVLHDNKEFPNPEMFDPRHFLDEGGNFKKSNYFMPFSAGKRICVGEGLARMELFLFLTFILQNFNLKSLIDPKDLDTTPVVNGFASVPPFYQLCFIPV
Chain of Cytochrome P450 2C19 (P33261 whole entry): as above
Chain of CYP2C9 (P11712 whole entry): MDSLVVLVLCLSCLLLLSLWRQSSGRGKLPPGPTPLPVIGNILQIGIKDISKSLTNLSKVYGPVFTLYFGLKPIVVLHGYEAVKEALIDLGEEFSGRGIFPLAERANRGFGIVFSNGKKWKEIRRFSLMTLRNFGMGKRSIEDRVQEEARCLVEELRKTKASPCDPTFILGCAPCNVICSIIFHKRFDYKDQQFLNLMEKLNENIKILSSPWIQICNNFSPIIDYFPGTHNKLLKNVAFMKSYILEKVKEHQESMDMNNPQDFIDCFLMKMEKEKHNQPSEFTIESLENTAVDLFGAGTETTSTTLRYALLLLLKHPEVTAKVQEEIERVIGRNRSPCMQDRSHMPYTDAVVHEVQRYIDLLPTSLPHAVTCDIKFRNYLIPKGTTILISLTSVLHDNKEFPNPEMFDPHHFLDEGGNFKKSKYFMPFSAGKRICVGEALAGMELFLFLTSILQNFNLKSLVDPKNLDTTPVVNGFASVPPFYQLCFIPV
Chain of Cytochrome P450 2C9 (Homo sapiens) (P11712 whole entry, looked up): as the sequence (P11712 whole entry) above
Chain of 3',5'-cyclic-AMP phosphodiesterase 4A (P27815 whole entry): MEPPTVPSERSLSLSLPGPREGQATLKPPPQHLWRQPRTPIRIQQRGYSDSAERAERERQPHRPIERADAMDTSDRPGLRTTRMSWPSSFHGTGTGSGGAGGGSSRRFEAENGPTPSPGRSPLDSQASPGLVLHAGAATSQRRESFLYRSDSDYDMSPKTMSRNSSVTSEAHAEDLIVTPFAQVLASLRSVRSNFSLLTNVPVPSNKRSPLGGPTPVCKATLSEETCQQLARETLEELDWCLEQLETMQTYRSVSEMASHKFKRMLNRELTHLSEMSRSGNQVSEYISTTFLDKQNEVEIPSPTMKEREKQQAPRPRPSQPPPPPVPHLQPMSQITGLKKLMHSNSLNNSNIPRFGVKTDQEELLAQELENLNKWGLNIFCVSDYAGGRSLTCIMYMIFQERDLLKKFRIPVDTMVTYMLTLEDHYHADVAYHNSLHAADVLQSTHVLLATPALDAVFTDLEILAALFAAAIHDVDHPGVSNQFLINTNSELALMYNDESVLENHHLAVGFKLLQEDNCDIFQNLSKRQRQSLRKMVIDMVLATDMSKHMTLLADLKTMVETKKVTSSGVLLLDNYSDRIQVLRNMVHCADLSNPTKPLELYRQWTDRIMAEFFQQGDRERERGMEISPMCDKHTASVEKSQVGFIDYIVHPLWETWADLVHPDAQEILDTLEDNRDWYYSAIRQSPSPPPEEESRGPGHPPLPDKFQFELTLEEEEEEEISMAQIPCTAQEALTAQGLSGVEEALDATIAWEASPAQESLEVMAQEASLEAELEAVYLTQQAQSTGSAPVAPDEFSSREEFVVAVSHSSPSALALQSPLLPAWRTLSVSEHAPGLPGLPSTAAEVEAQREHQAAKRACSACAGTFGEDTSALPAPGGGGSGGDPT
Chain of Cytochrome P450 2D6 (Homo sapiens) (P10635 whole entry, looked up): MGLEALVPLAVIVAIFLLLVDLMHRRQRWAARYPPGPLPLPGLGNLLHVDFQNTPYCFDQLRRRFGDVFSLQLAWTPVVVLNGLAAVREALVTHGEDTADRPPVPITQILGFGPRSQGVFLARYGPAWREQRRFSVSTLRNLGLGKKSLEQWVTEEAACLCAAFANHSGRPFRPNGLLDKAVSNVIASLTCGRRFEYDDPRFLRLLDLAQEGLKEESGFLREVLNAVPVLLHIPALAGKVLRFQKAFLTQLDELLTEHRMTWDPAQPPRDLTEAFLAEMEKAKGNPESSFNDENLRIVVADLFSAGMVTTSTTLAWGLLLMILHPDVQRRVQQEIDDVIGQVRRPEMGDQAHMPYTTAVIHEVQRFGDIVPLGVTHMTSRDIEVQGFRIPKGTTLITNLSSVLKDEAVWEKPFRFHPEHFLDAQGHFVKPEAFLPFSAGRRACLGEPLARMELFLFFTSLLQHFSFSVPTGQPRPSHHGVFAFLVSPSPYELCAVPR
Chain of CYP2D6 (P10635 whole entry): as the sequence (P10635 whole entry, looked up) above

Structure (SMILES): COc1cc2c(cc1OC)-c1cc(NCc3ccccc3)nc(=O)n1CC2
- inhibition at 20 min, 10 µM [1]: < 33%
- IC50 [2]: 553 nM
- inhibition at 20 min, 10 µM [3]: < 33%
- inhibition at 20 min, 10 µM [4]: < 33%
- inhibition at 20 min, 10 µM [5]: < 33%
- inhibition at 20 min, 10 µM [6]: < 33%
- inhibition at 20 min, 10 µM [7]: < 33%

Structure (SMILES): COc1ccc2c(c1)CCn1c-2cc(OCC2COc3ccccc3O2)nc1=O (centres undefined)
- CLint scaled at 1 µM [8]: 375 mL/min/kg
- fraction unbound at 4 h, 5 µM [9]: 0.002
- fraction unbound at 4 h, 5 µM [10]: 0.01
- CLint scaled at 1 µM [11]: 90 mL/min/kg
- fraction unbound at 4 h, 5 µM [12]: 0.004
- CLint scaled at 0.5 h, 1 µM [13]: 532 mL/min/kg
- CLint scaled at 0.5 h, 1 µM [14]: 76.7 mL/min/kg
- CLint scaled at 0.5 h, 1 µM [15]: 615 mL/min/kg

Structure (SMILES): COc1ccc2c(c1)CCn1c-2cc(OCC2CCCCO2)nc1=O (centres undefined)
- CLint scaled at 1 µM [8]: 575 mL/min/kg
- CLint scaled at 1 µM [11]: 25 mL/min/kg
- CLint scaled at 0.5 h, 1 µM [13]: 463 mL/min/kg
- CLint scaled at 0.5 h, 1 µM [14]: 21.7 mL/min/kg

Structure (SMILES): O=c1nc(OCC2COCCO2)cc2n1CCc1cc(CCc3ccccn3)ccc1-2 (centres undefined)
- CLint scaled at 0.5 h, 1 µM [13]: 517 mL/min/kg
- CLint scaled at 0.5 h, 1 µM [14]: 25 mL/min/kg

Structure (SMILES): COc1ccc2c(c1)CCn1c-2cc(OCC2CCCO2)nc1=O (centres undefined)
- CLint scaled at 1 µM [8]: 647 mL/min/kg
- CLint scaled at 1 µM [11]: 23.3 mL/min/kg
- CLint scaled at 0.5 h, 1 µM [13]: 2150 mL/min/kg
- CLint scaled at 0.5 h, 1 µM [14]: 33.3 mL/min/kg

Structure (SMILES): CN(CC#Cc1ccc2c(c1)CCn1c-2cc(OCC2COCCO2)nc1=O)Cc1ccccc1 (centres undefined)
- CLint scaled at 0.5 h, 1 µM [13]: 433 mL/min/kg
- CLint scaled at 0.5 h, 1 µM [14]: 88.3 mL/min/kg

Structure (SMILES): O=c1nc(OC[C@H]2COCCO2)cc2n1CCc1cc(C#CC3CC3)ccc1-2
- fraction unbound at 4 h, 5 µM [16]: 0.033
- half-life at 1 µM [17]: > 3.33 h
- CLint scaled at 1 µM [8]: < 72.8 mL/min/kg
- fraction unbound at 4 h, 5 µM [9]: 0.059
- fraction unbound at 4 h, 5 µM [10]: 0.017
- IC50 [18]: 1850 nM
- IC50 [19]: 31600 nM
- IC50 [20]: 111 nM
- half-life at 1 µM [21]: > 2.52 h
- CLint scaled at 1 µM [22]: < 32 mL/min/kg
- Papp A→B at 1 h, 10 µM [23]: 31.2 ×10⁻⁶ cm/s
- CLint scaled at 1 µM [11]: < 21.3 mL/min/kg
- CLint scaled at 0.5 h, 1 µM [24]: 52.7 mL/min/kg
- IC50 [25]: > 50000 nM
- solubility thermodynamic [26]: 9.49 µg/mL (≈ 25.1 µM)
- IC50 [27]: > 50000 nM
- solubility thermodynamic [28]: 17.6 µg/mL (≈ 46.5 µM)
- fraction unbound at 4 h, 5 µM [12]: 0.037
- half-life at 1 µM [29]: > 3.13 h
- IC50 [30]: > 100000 nM
- CLint scaled at 1 µM [31]: < 35.3 mL/min/kg
- IC50 [32]: 18200 nM
- solubility [33]: 113 µg/mL (≈ 299 µM)
- CLint scaled at 0.5 h, 1 µM [13]: 98.3 mL/min/kg
- solubility [34]: 113 µg/mL (≈ 299 µM)
- half-life at 1 µM [35]: > 3.33 h
- IC50 [36]: 153 nM
- CLint scaled at 0.5 h, 1 µM [14]: 16 mL/min/kg
- IC50 [37]: 51 nM
- CLint scaled at 0.5 h, 1 µM [15]: 82.8 mL/min/kg

Structure (SMILES): CC(C)CC(O)C#Cc1ccc2c(c1)CCn1c-2cc(OCC2COCCO2)nc1=O (centres undefined)
- CLint scaled at 0.5 h, 1 µM [13]: 437 mL/min/kg
- CLint scaled at 0.5 h, 1 µM [15]: 255 mL/min/kg

Structure (SMILES): COc1ccc2c(c1)CCn1c-2cc(OCC2COCCO2)nc1=O (centres undefined)
- CLint scaled at 1 µM [8]: 262 mL/min/kg
- fraction unbound at 4 h, 5 µM [9]: 0.223
- fraction unbound at 4 h, 5 µM [10]: 0.389
- CLint scaled at 1 µM [11]: < 11.7 mL/min/kg
- fraction unbound at 4 h, 5 µM [12]: 0.285
- CLint scaled at 0.5 h, 1 µM [13]: 173 mL/min/kg
- CLint scaled at 0.5 h, 1 µM [14]: < 15 mL/min/kg
- CLint scaled at 0.5 h, 1 µM [15]: < 23.3 mL/min/kg

Structure (SMILES): N#Cc1ccccc1-c1ccc2c(c1)CCn1c-2cc(OCC2COCCO2)nc1=O (centres undefined)
- AUC(0-inf) at 24 h [38]: 2640 ng·h/mL
- CLint scaled at 0.5 h, 1 µM [24]: 167 mL/min/kg
- CLint scaled at 0.5 h, 1 µM [39]: 193 mL/min/kg
- CLint scaled at 0.5 h, 1 µM [13]: 151 mL/min/kg
- CLint scaled at 0.5 h, 1 µM [14]: 86.7 mL/min/kg
- CLint scaled at 0.5 h, 1 µM [15]: 105 mL/min/kg

Structure (SMILES): COc1cc2c(cc1OC)-c1cc(OCCCc3ccccc3)nc(=O)n1CC2
- solubility [33]: 3 µg/mL (≈ 7.64 µM)
